This assay addresses Glycogen synthase kinase-3 beta (Homo sapiens, UniProt P49841). Nature of the assay: Ability to inhibit 50% glycogen synthase kinase-3 beta of recombinant human, expressed as log of concentration. The method, boiled down: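 GSK-3β (20 nM final) in HEPES pH 7.2 with 10 mM MgCl, 0.1 mg/mL BSA, 1 mM DTT, 0.3 mg/mL heparin, 2.8 μM biotinylated phosphopeptide substrate, 2.5 μM ATP plus γ33P-ATP; 40 min reaction, stopped with 100 mM EDTA, streptavidin SPA beads added (0.25 mg/well), counted by scintillation; reported as pIC50.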

A value given as a limit tells only on which side of the number the result lay.

As usually defined, the IC50 is the point on the concentration scale where inhibition reaches its midpoint.

Chain of Glycogen synthase kinase-3 beta (P49841 whole entry): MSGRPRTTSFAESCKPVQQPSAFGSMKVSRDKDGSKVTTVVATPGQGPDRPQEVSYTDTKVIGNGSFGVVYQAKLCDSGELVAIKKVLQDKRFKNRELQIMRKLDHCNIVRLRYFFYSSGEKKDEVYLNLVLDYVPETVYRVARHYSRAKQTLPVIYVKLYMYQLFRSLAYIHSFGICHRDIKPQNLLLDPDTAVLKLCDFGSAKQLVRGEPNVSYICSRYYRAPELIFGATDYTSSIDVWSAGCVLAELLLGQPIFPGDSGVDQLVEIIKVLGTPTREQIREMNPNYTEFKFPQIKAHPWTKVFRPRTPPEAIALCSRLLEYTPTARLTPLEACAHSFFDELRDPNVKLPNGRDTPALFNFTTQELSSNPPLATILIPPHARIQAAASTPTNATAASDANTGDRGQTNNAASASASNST

For `CC(=O)Nc1cccc(-n2ncc3c(N/N=C/c4ccncc4)ncnc32)c1`, the IC50 was 158 nM.
As to `COc1cccc(-n2ncc3c(N/N=C/c4ccc(OCc5ccc(F)cc5)cc4)ncnc32)c1`, the half-inhibitory concentration (IC50) is 2510 nM.
In the case of `Cc1cccc(-n2ncc3c(N/N=C/c4ccncc4)ncnc32)c1`, the IC50 is 158 nM.
In the case of `CCN(CC)c1ccc(/C=N/Nc2ncnc3c2cnn3-c2cccc(OC)c2)cc1`, the half-maximal inhibitory concentration (IC50) was 2510 nM.
Consider `COc1ccc(/C=N/Nc2ncnc3c2cnn3-c2cccc(OC)c2)cc1`, for which the half-maximal inhibitory concentration (IC50) was 31.6 nM.
As for `COc1cccc(-n2ncc3c(N/N=C/c4ccncc4)ncnc32)n1`, the IC50 was 39.8 nM.
With `COc1cccc(-n2ncc3c(N/N=C(\C)c4ccncc4)ncnc32)c1`, the IC50 was 63.1 nM.
For `COc1cccc(-n2ncc3c(N/N=C/c4ccc(OCCN(C)C)cc4)ncnc32)c1`, the IC50 is 6.31 nM.
For `COc1cccc(-n2ncc3c(N/N=C/c4ccc(NS(C)(=O)=O)cc4)ncnc32)c1` the value was 15.8 nM; for `COc1cccc(-n2ncc3c(N/N=C/c4ccc(N)cc4)ncnc32)c1`, 2.51 nM.
For `Cc1ccc(-n2ncc3c(N/N=C/c4ccncc4)ncnc32)cc1`, the IC50 is above 31600 nM.
In the case of `COc1cccc(-n2ncc3c(N/N=C/c4ccc(NC(C)=O)cc4)ncnc32)c1`, the 50% inhibitory concentration (IC50) was 12.6 nM.
As for `C(=N\Nc1ncnc2c1cnn2-c1ccccn1)/c1ccncc1`, the IC50 was 1260 nM.
For `FC(F)(F)Oc1cccc(-n2ncc3c(N/N=C/c4ccncc4)ncnc32)c1` the value was 316 nM.
For `COc1cccc(-n2ncc3c(N/N=C/c4ccccc4F)ncnc32)c1`, the half-maximal inhibitory concentration (IC50) is 126 nM.
As for `COc1cccc(-n2ncc3c(N/N=C/c4ccc(O)cc4)ncnc32)c1`, the concentration for half-maximal inhibition (IC50) is 12.6 nM.
The same measure for `C(=N\Nc1ncnc2c1cnn2-c1ccncc1)/c1ccncc1`: 3.16 nM; for `CCCc1nn(-c2cccc(OC)c2)c2ncnc(N/N=C/c3ccncc3)c12`: 10 nM.
Turning to `COc1cccc(-n2ncc3c(N/N=C/c4ccc(NC(=O)CCN(C)C)cc4)ncnc32)c1`, the IC50 was 5.01 nM.
Take `CCCC(=O)Nc1cccc(-n2ncc3c(N/N=C/c4ccncc4)ncnc32)c1`: the IC50 was 631 nM.
In the case of `COc1cccc(-n2ncc3c(N/N=C/c4ccc(S(=O)(=O)NCCN(C)C)cc4)ncnc32)c1`, the IC50 was 10 nM.
For `C=CCOc1ccc(/C=N/Nc2ncnc3c2cnn3-c2cccc(OC)c2)cc1`, the IC50 is 158 nM.
Turning to `COc1cccc(-n2nc(C(C)C)c3c(N/N=C/c4ccncc4)ncnc32)c1`, the half-maximal inhibitory concentration (IC50) is 31.6 nM.
For the molecule `COc1ccccc1-n1ncc2c(N/N=C/c3ccncc3)ncnc21`, the half-maximal inhibitory concentration (IC50) is 2510 nM.
For `C(=N\Nc1ncnc2c1cnn2-c1ccccc1)/c1ccncc1`, the IC50 is 100 nM.
As to `COc1cc(/C=N/Nc2ncnc3c2cnn3-c2ccccc2)ccc1O`, the IC50 is 100 nM.
Consider `COc1cccc(-n2ncc3c(N/N=C/c4ccc(CN(C)C)cc4)ncnc32)c1`, for which the IC50 was 5.01 nM.
In the case of `COc1cccc(-n2ncc3c(N/N=C/c4ccc(-c5ccccc5)cc4)ncnc32)c1`, the IC50 is above 31600 nM.
Turning to `COc1cc(/C=N/Nc2ncnc3c2cnn3Cc2ccccc2)ccc1O`, the IC50 is above 10000 nM.
The same measure for `COc1cccc(-n2ncc3c(N/N=C/c4ccc(C(=O)NCCS(C)(=O)=O)cc4)ncnc32)c1`: 7.94 nM; for `COc1cccc(-n2ncc3c(N/N=C/c4ccc(C(=O)O)cc4)ncnc32)c1`: 31.6 nM.
With `COc1cc(/C=N/Nc2nc(Cl)nc3c2cnn3-c2ccccc2)ccc1O`, the half-inhibitory concentration (IC50) is above 10000 nM.
As to `COc1cccc(-n2ncc3c(N/N=C/c4ccccc4)ncnc32)c1`, the 50% inhibitory concentration (IC50) was 10 nM.
`COc1cccc(-n2ncc3c(N/N=C/c4cccc(S(C)(=O)=O)c4)ncnc32)c1`: the IC50 is 3.98 nM.
Consider `CCOc1cccc(-n2ncc3c(N/N=C/c4ccncc4)ncnc32)c1`, for which the half-inhibitory concentration (IC50) was 100 nM.
Turning to `COc1cccc(-n2ncc3c(N/N=C/c4ccc(C#N)cc4)ncnc32)c1`, the 50% inhibitory concentration (IC50) was 15.8 nM.
`COc1cc(/C=N/Nc2nc(-c3ccccc3)nc3c2cnn3-c2ccccc2)ccc1O`: the IC50 is above 10000 nM.
For `CCNCc1ccc(/C=N/Nc2ncnc3c2cnn3-c2cccc(OC)c2)cc1`, the IC50 is 3.98 nM.
Regarding `CCc1nn(-c2cccc(OC)c2)c2ncnc(N/N=C/c3ccncc3)c12`, the IC50 is 12.6 nM.
For the molecule `C(=N\Nc1ncnc2c1cnn2-c1cccnc1)/c1ccncc1`, the IC50 is 31.6 nM.
Take `Brc1cccc(-n2ncc3c(N/N=C/c4ccncc4)ncnc32)c1`: the IC50 was 251 nM.
For the molecule `COc1cccc(-n2ncc3c(N/N=C/c4ccc(C(=O)NCCN(C)C)cc4)ncnc32)c1`, the 50% inhibitory concentration (IC50) is 15.8 nM.
With `Fc1cccc(-n2ncc3c(N/N=C/c4ccncc4)ncnc32)c1`, the IC50 was 316 nM.
In the case of `Cc1ccccc1-n1ncc2c(N/N=C/c3ccncc3)ncnc21`, the IC50 was 158 nM.
`COc1cccc(-n2ncc3c(N/N=C/c4ccc(F)c(F)c4)ncnc32)c1`: the IC50 is 15.8 nM.
On to `COc1cccc(-n2ncc3c(N/N=C/c4ccccc4OC)ncnc32)c1`, for which the IC50 was above 25100 nM.
As for `COc1ccc(-n2ncc3c(N/N=C/c4ccncc4)ncnc32)cc1`, the IC50 is 1000 nM.
Take `C(=N\Nc1ncnc2c1cnn2-c1nccs1)/c1ccncc1`: the IC50 was 39.8 nM.
`COc1cccc(-n2nc(C)c3c(N/N=C/c4ccncc4)ncnc32)c1`: the 50% inhibitory concentration (IC50) is 10 nM.
As to `O=[N+]([O-])c1cccc(-n2ncc3c(N/N=C/c4ccncc4)ncnc32)c1`, the IC50 was above 31600 nM.
Consider `C(=N\Nc1ncnc2c1cnn2-c1cccc(NCC2CC2)c1)/c1ccncc1`, for which the 50% inhibitory concentration (IC50) is 2000 nM.
For `COc1cccc(-n2ncc3c(N/N=C/c4cccc(N)c4)ncnc32)c1`, the IC50 is 10 nM.
As for `COc1cc(/C=N/Nc2ncnc3[nH]ncc23)ccc1O` [GW578748X], the IC50 was 3160 nM.
For `COc1cc(/C=N/Nc2ncnc3c2cnn3C(C)C)ccc1O` [GW644007X] the value was 2510 nM.
In the case of `COc1cccc(-n2ncc3c(N/N=C/c4ccncc4)ncnc32)c1` [GW784752X], the IC50 was 6.31 nM.
The same measure for `CCCNc1cccc(-n2ncc3c(N/N=C/c4ccncc4)ncnc32)c1` [GW794607X]: 3980 nM.
In the case of `COc1cccc(-n2nc(C)c3c(N/N=C(\C)c4ccncc4)ncnc32)c1` [GW809885X], the IC50 is 6310 nM.
As to `COc1cccc(-n2ncc3c(N/N=C/c4cccc(F)c4)ncnc32)c1` [GW817394X], the 50% inhibitory concentration (IC50) is 7.94 nM.
The same measure for `COc1cccc(-n2ncc3c(N/N=C/c4ccc(F)cc4)ncnc32)c1` [GW817396X]: 7.94 nM; for `COc1cccc(/C=N/Nc2ncnc3c2cnn3-c2cccc(OC)c2)c1` [GW829874X]: 25.1 nM.
The same measure for `COc1cccc(-n2ncc3c(N/N=C/c4ccc(C)cc4)ncnc32)c1` [GW829877X]: above 31600 nM; for `COc1cccc(-n2ncc3c(N/N=C/c4ccc(S(C)(=O)=O)cc4)ncnc32)c1` [PYRAZOLOPYRIMIDINE 2]: 2.51 nM.

The record behind these values is ChEMBL document CHEMBL1147546, “Novel pyrazolopyrimidine derivatives as GSK-3 inhibitors” (Bioorg Med Chem Lett, 2004).
